Rows were chosen to be rich in hits. Some 2.2% of all compounds tested hit in one or more screens of this group.
bCat nuc transl = alters nuclear translocation of beta-catenin in HeLa cells | 0.3% of 190,000 active | immunofluorescence imaging | AID 1665 | nuclear translocation activity, % at 5 µM;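 active means nuclear translocation activity above 50% at 5 µM, with a well cell count of 50 or more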;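 further: per-cell ratio of nuclear to cytoplasmic median beta-catenin stain intensity; plate controls were DMSO negative control for no effect and GSK-3 inhibitor IX positive control for full effect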
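assay system = human HeLa cells, endogenous beta-catenin | times = compound treatment 24 h, 37°C, 5% CO2 | detection = Anti-beta-catenin immunofluorescence on PFA-fixed, Triton-permeabilized cells, DAPI nuclei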
BaF3 tox = reduces parental Ba/F3 cell viability, JAK2V617F counter-screen | CellTiter-Glo ATP luminescence | inhibition, % at 5.6 µM | 1.1% of 220,000 active | AID 1486;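 active means inhibition above a per-campaign cutoff, the mean inhibition of all tested compounds plus 3 SD, cut at about 27% in these data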;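 further: 0% = DMSO wells and 100% = JAK Inhibitor I control wells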
Ba/F3 V617F tox = loss of viability in JAK2V617F-driven Ba/F3 cells. 1.1% of 220,000 active. Ba/F3 EpoR-JAK2V617F viability, ATP luminescence. inhibition, % at 5.6 µM;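 active means inhibition above the campaign mean plus 3 SD over all tested compounds, cut at about 24% in these data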;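 further: cytokine-independent growth of Ba/F3 cells driven by EpoR plus mutant JAK2; 0% = DMSO-treated cells and 100% = JAK inhibitor I control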
IEC-6 tox = counter-screen for KLF5 inhibitors: cytotoxicity in IEC-6 cells | inhibition, % at 5 µM | IEC-6 cytotoxicity, luminescence viability | 0.78% of 290,000 active; in the data active means inhibition above about 22%;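 further: 0% = plate median of test compound wells and 100% = cytotoxic reference compound wells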
APP transl inh = APP translation inhibition; SH-SY5Y APP 5'UTR-luciferase reporter, luminescence; inhibition, % at 2 µM; 0.82% of 190,000 active; AID 1285;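 active means inhibition above a set limit, derived from the sample mean plus 3 SD, cut at about 45% in these data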
MT stabilizer = microtubule stabilizers in HeLa cells. HeLa tubulin immunostaining HCS, 24 h; share of cells brighter than vehicle mean+2SD. % tubulin-high responders, % at 10 µM. 0.83% of 200,000 active. AID 2205;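 active means plate Z-score above 3 for both tubulin-high and condensed-nucleus cell shares, with cell loss under 80%, at 10 µM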;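 further: anti alpha tubulin signal scored within the nucleus-defined area of each cell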
The depositor's hits bear a star.

For COc1cccc(/C=N/Nc2snc(SC)c2C#N)c1O the results were bCat nuc transl 3.8, BaF3 tox 10.8, Ba/F3 V617F tox 4.6, IEC-6 tox 7.4, APP transl inh -60.2 and MT stabilizer 2.5.
For Cc1cc(NO)c(C(C)C)cc1N=O the results were bCat nuc transl -1.3, BaF3 tox 45.2*, Ba/F3 V617F tox 51.2*, IEC-6 tox 4.8, APP transl inh 4.7 and MT stabilizer 3.3.
Screening O=C(Nc1ccc(OCC(F)(F)C(F)F)c(C(F)(F)F)c1)c1ccccc1O returned bCat nuc transl 0.7, BaF3 tox 86.6*, Ba/F3 V617F tox 47.6*, IEC-6 tox 2.3, APP transl inh -8.6 and MT stabilizer 3.3.
`CC(=O)c1c(C)oc2ccc(N(C(C)=O)S(=O)(=O)c3cccc4cccnc34)cc12` gave bCat nuc transl -0.5, BaF3 tox 36.9*, Ba/F3 V617F tox 27.4* and IEC-6 tox 7.3.
`O=C(NCC(c1cccs1)N1CCOCC1)c1ccc(Br)o1` (centres undefined) gave bCat nuc transl 0.9, BaF3 tox 7.4, Ba/F3 V617F tox -1.0, IEC-6 tox 0.2, APP transl inh 5.2 and MT stabilizer 21.9*.
For O=Cc1s/c(=N\S(=O)(=O)c2ccccc2)n(CCCCl)c1Cl the results were bCat nuc transl 0.0, BaF3 tox 0.0, Ba/F3 V617F tox 22.1, IEC-6 tox -2.4, APP transl inh 94.7* and MT stabilizer 2.9.
Oc1c(C(c2ccccc2Cl)N2CCCC2)ccc2cccnc12 (centres undefined) was read as bCat nuc transl -3.6, BaF3 tox 68.4*, Ba/F3 V617F tox 82.7*, IEC-6 tox 12.3, APP transl inh 7.2 and MT stabilizer 7.7.
For O=C(Nc1nc2ccccc2s1)C1CCN(S(=O)(=O)c2cc([N+](=O)[O-])ccc2Cl)CC1 the results were bCat nuc transl 0.0, BaF3 tox 43.4*, Ba/F3 V617F tox 4.2 and IEC-6 tox 0.3.
CC(C)(C)c1ccc(/C=N/N2CCN(c3ccccn3)CC2)cc1 was read as bCat nuc transl 0.6, BaF3 tox 6.1, Ba/F3 V617F tox -3.1 and IEC-6 tox -1.2.
For Nn1c(=O)[nH]c2ccccc2c1=O the results were bCat nuc transl 1.0, BaF3 tox 38.2*, Ba/F3 V617F tox -1.4, IEC-6 tox -0.1, APP transl inh 2.4 and MT stabilizer 4.5.
For CCOc1ccccc1/C=N/NC(=O)c1c(C)nc2ccc(Br)cn12 the results were IEC-6 tox 12.0.
Cc1ccc(NC(=O)C2CC(O)CN2C(=O)OCc2ccccc2)cc1C (centres undefined) was read as IEC-6 tox -14.5.
Screening CC(C)(C)C(=O)/C(=C\c1ccc([N+](=O)[O-])cc1)n1cncn1 returned bCat nuc transl 0.4, BaF3 tox 90.5*, Ba/F3 V617F tox 96.7*, IEC-6 tox 23.2*, APP transl inh 92.6* and MT stabilizer 10.2.
`Cc1ccc(NC(=O)c2ccc(NS(=O)(=O)c3cccc4cccnc34)cc2)cc1` gave IEC-6 tox -0.3.
Screening O=[N+]([O-])c1cccc(-c2c[n+]3c(n2-c2ccccc2)SCC3)c1 returned bCat nuc transl -3.5, BaF3 tox 65.0*, Ba/F3 V617F tox 34.9*, IEC-6 tox -0.2, APP transl inh 12.9 and MT stabilizer 2.1.
COc1ccccc1N1C(=O)c2cccc3c(C(=O)O)ccc(c23)C1=O was read as BaF3 tox 2.8, Ba/F3 V617F tox -1.6, IEC-6 tox -2.2, APP transl inh 4.6 and MT stabilizer 1.2.
`COC(=O)c1ccc2c(c1)C(C)(C)C(/C=C/c1ccccc1O)=[N+]2C` gave bCat nuc transl 1.4, BaF3 tox 14.2, Ba/F3 V617F tox 2.8, IEC-6 tox -2.5, APP transl inh -12.5 and MT stabilizer 53.1*.
For COc1ccccc1NC(=O)CSc1nnc(C2CCCCC2)n1N the results were IEC-6 tox -10.7.
For CCOc1ccc(NC(=NCc2ccc3c(c2)OCO3)SC2CC(=O)N(c3ccccc3)C2=O)cc1 (centres undefined) the results were bCat nuc transl 3.3, BaF3 tox 1.0, Ba/F3 V617F tox -3.8, IEC-6 tox -9.2, APP transl inh 24.8 and MT stabilizer 3.6.
Screening Cc1cc(C(=O)O)cc(S(=O)(=O)Nc2ccccc2C(=O)NC(C)c2ccccc2)c1C (centres undefined) returned IEC-6 tox -1.9.
For Cc1ccc(C(=O)NC(C)c2ccccc2)o1 (centres undefined) the results were bCat nuc transl 1.4, BaF3 tox 6.3, Ba/F3 V617F tox 1.6, IEC-6 tox -1.6, APP transl inh -22.4 and MT stabilizer 3.2.
CN(CC1CCCN(CCc2ccc(Cl)cc2)C1)C(=O)c1ccco1 (centres undefined) was read as IEC-6 tox 3.5.
For CCOC(=O)c1sc(NC(=O)Nc2cccc(Cl)c2)cc1C the results were bCat nuc transl 1.4, BaF3 tox 43.0*, Ba/F3 V617F tox 1.4, IEC-6 tox 0.5, APP transl inh -105.0 and MT stabilizer 4.5.
`COc1ccccc1N=C1NC(=O)/C(=C/c2ccc(N(C)C)cc2)S1` gave IEC-6 tox 12.6.
Screening Nc1ncnc2c1ncn2[C@@H]1O[C@H](CO)C[C@@H]1O returned bCat nuc transl -4.2, BaF3 tox 6.0, Ba/F3 V617F tox -3.8 and IEC-6 tox 65.9*.
c1ccc(CNc2nc(NCc3ccco3)nc(N3CCOCC3)n2)cc1 was read as bCat nuc transl 0.7, BaF3 tox 3.5, Ba/F3 V617F tox 0.6, IEC-6 tox 2.0, APP transl inh -24.7 and MT stabilizer 1.3.
Screening CC(=O)c1ccc(OC(C)C)c(CC(C(N)=O)C(N)=O)c1 returned bCat nuc transl -1.8, BaF3 tox 4.8, Ba/F3 V617F tox 0.6, IEC-6 tox -2.8, APP transl inh 46.0* and MT stabilizer 1.0.
For COc1ccc(/C=N/n2c(SC)nnc2-c2ccccc2)c(OC)c1OC the results were bCat nuc transl 91.8*, BaF3 tox 79.4*, Ba/F3 V617F tox 85.8*, IEC-6 tox 68.4*, APP transl inh 44.4 and MT stabilizer 11.0.
CN(C)c1nnnn1-c1ccc(Cl)cc1Cl was read as bCat nuc transl 1.8, BaF3 tox 3.4, Ba/F3 V617F tox 4.0, IEC-6 tox -1.8, APP transl inh -3.4 and MT stabilizer 5.7.
O=C1/C(=C/c2cccnc2)CCC/C1=C\c1cccnc1 was read as bCat nuc transl -2.5, BaF3 tox -5.9, Ba/F3 V617F tox -3.0, IEC-6 tox 2.8, APP transl inh 94.9* and MT stabilizer 29.3*.
For CN(C)S(=O)(=O)N(CC(=O)Nc1ccc(F)c(F)c1)c1ccccc1 the results were bCat nuc transl -3.1, BaF3 tox 0.4, Ba/F3 V617F tox -8.5, IEC-6 tox -4.3, APP transl inh 58.6* and MT stabilizer 1.5.
For CCN(CC)C(=O)CSc1nc2c(sc(=S)n2-c2ccc(C)cc2C)c(=O)[nH]1 the results were IEC-6 tox 9.8.
N=c1ccn(Cc2ccc(Cl)cc2Cl)cc1 was read as bCat nuc transl -3.5, BaF3 tox 70.6*, Ba/F3 V617F tox 89.8*, IEC-6 tox 3.4, APP transl inh -0.9 and MT stabilizer 2.4.

Source: PubChem
